Shown are actives, neighbours in structure and some others; about 4.6% of the full set was active somewhere.
TAAR1 ag = agonists of human TAAR1. AID 624467. activation, % at 3 µM. 0.99% of 360,000 active. CHO RD-HGA16 TAAR1, Fluo-8 calcium fluorescence; vehicle wells 0%, saturating PEA agonist 100%;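 active = activation above the mean activation of all test compounds in the run plus 3 SD, cut at about 38% in these data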
Target sequence (Q96RJ0 whole entry, looked up): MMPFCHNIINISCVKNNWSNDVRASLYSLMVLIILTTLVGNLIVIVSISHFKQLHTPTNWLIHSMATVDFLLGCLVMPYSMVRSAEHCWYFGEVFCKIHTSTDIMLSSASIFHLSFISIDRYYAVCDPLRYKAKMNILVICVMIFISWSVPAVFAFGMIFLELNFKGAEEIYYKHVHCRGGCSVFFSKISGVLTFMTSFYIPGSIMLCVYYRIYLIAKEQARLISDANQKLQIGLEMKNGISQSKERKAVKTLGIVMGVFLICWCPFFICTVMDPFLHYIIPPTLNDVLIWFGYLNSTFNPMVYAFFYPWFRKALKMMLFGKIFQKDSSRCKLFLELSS
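Assay system: CHO-derived RD-HGA16 cells with stable Gα16 and human TAAR1; timing: 17-24 h seeding, 75 min 37 °C dye, 30 min RT; read-out: % activation from peak over basal fluorescence ratio, DMSO-to-PEA scaled; measured by: kinetic Fluo-8 calcium fluorescence; benchmarks: low control DMSO, high control PEA (EC100); doses: 3 µM single concentration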
CHO parental Ca = counter-screen: ATP calcium response change in parental CHO cells; parental CHO-K1, ATP-induced calcium, Fluo-8 fluorescence; inhibition, % at 5.6 µM; 0.63% of 330,000 active; AID 463079;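 active = inhibition above that plate's mean sample inhibition plus 3 SD, cut at about 26% in these data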;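 note: 0% = ATP-challenged DMSO wells and 100% = DMSO wells without ATP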
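Test system: untransfected parental CHO cell line. Compound: one dose, 5.6 µM nominal. Detection: intracellular calcium via Fluo-8 no-wash fluorescent dye. Measure: % inhibition. Benchmarks: ATP-challenged DMSO wells low, unchallenged DMSO wells high.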
GPR7 antag = blocks human GPR7 receptor signaling | inhibition, % at 4.4 µM | AID 1861 | GPR7-expressing cells, fluorescence antagonist assay | 1.1% of 290,000 active | P48145; in the data active = inhibition above about 16%, passing the limit was not always enough;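 note: cells stimulated with the agonist NPW; 0% = agonist with vehicle and 100% = vehicle without agonist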
OX1R antag-1 = blocks the human orexin 1 receptor; O43613; CHO/OX1R cells, Fluo-8 calcium fluorescence, orexin A; inhibition, % at 5 µM; 0.43% of 330,000 active; AID 434989;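 active = inhibition above its plate's threshold, mean inhibition of all tested compounds on the plate plus 3 SD, cut at about 37% in these data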;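 note: 0% = orexin A challenge wells and 100% = SB-334867-A antagonist wells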
OX1R antag-2 = antagonists of human orexin 1 receptor (OX1R); OX1R-expressing cells, FRET antagonist read-out; inhibition, % at 6.6 µM; 1.8% of 330,000 active; in the data active = inhibition mostly above about 38%, no sharp cut-off; inactive = mostly below about 40%;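 note: 0% = agonist challenge alone and 100% = reference antagonist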
TAAR1 antagonist = antagonists of human TAAR1; CHO RD-HGA16 TAAR1, Fluo-8 calcium fluorescence, antagonist; 1.5% of 360,000 active; inhibition, % at 3 µM; AID 624466; Q96RJ0;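 active = inhibition above a per-plate cutoff, the mean inhibition of test compounds on that plate plus 3 SD, cut at about 49% in these data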;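 note: 0% = DMSO plus EC80 beta-PEA response and 100% = DMSO alone without agonist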
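System: RD-HGA16 CHO cells with stable hTAAR1 and Gα16 | Probe or stimulus: EC80 β-phenethylamine stimulus | Dosing: 3 µM, single point | Times: Dye loading 75 min at 37 °C, then 30 min room temperature | Measured by: Fluo-8 calcium-sensitive fluorescence | Read-out basis: % inhibition of agonist calcium response | Replicates: n of 1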
TAAR1 ag conf = confirmation of human TAAR1 agonists | CHO RD-HGA16 TAAR1, Fluo-8 calcium fluorescence; scaled: DMSO 0%, maximal phenethylamine 100% | AID 651783 | 82% of 2,400 active | shares compounds with TAAR1 ag | activation, % at 3 µM;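 active = activation above a cutoff set at the run's mean compound activation plus 3 SD, cut at about 39% in these data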
Ga16 nonsel ag = nonselective agonism, TAAR1 counter-screen; shares compounds with TAAR1 ag; CHO-Ga16 parental, Fluo-8 calcium fluorescence; normalized to maximal ATP response, DMSO zero; activation, % at 3 µM; 50% of 2,400 active;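 active = activation above the run cutoff, the mean activation over all tested wells plus 3 SD, cut at about 12% in these data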;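 note: 0% = DMSO wells and 100% = maximal ATP response on the peak over basal ratio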
TAAR1 desensitize = TAAR1 response desensitization, agonist counter-screen; shares compounds with TAAR1 ag; CHO RD-HGA16 hTAAR1, Fluo-8 calcium, beta-PEA response inhibition; inhibition, % at 3 µM; 46% of 2,400 active; AID 651951;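 active = inhibition above the run cutoff, the mean inhibition of all test compounds plus 3 SD, cut at about 49% in these data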;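 note: beta-PEA stimulus applied at its EC80; loss of beta-PEA calcium signal after compound pretreatment read as receptor desensitization; 0% = DMSO with beta-PEA at EC80 and 100% = DMSO alone without agonist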
Ga16 antag count = nonselective Ga16 antagonism, counter-screen; shares compounds with TAAR1 ag; CHO-Ga16 ATP-induced calcium, Fluo-8 fluorescence; inhibition, % at 3 µM; 39% of 2,400 active;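 active = inhibition above the plate's mean compound inhibition plus 3 SD, computed per plate, cut at about 22% in these data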;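 note: 0% = EC80 ATP with DMSO and 100% = DMSO wells without ATP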
Numbers without * were called inactive; . = no result shown.

SMILES	TAAR1 ag	CHO parental Ca	GPR7 antag	OX1R antag-1	OX1R antag-2	TAAR1 antagonist	TAAR1 ag conf	Ga16 nonsel ag	TAAR1 desensitize	Ga16 antag count
COc1ccc(-c2nn(-c3ccccc3)cc2C(=O)N(C)CC(=O)Nc2cccc(F)c2)cc1	2	-7	.	-9	6	20	.	.	.	.
CC1CN(S(=O)(=O)c2ccc(C(=O)N(CCCN(C)C)c3nc4c(Cl)cccc4s3)cc2)CC(C)O1 (stereo not drawn)	22	-26	-6	-33	-1	-21	.	.	.	.
CC1=C(NCCc2ccccc2)CCC1=O	95*	-18	9	-17	31	60*	103*	4	87*	0
CCOC(=O)C(NCCc1ccccc1F)(NC(C)=O)C(F)(F)F (stereo not drawn)	72*	-14	-12	-3	23	51*	101*	1	88*	0
COc1ccc(NC(=O)N(Cc2cc3cc(C)ccc3[nH]c2=O)CC2CCCO2)cc1 (stereo not drawn)	0	-20	-15	-24	7	-15	.	.	.	.
Cc1[nH]c2ccccc2c1CN1CCN(c2ccccn2)CC1	6	2	-2	9	24	-11	.	.	.	.
CCOC(=O)N[C@@H](Cc1cccnc1)C(=O)N1CCC[C@H]1C(=O)NCCc1ccccc1Cl	67*	.	.	.	.	61*	89*	5	86*	5
NC(Cc1ccc(C(F)(F)F)cc1)c1csc(Nc2cc(Oc3ccccc3)ncn2)n1 (stereo not drawn)	48*	.	.	.	.	9	38*	21*	43	38*
O=C(O)c1ccc(-n2cc(C(=O)c3ccccc3O)cn2)cc1	65*	-6	3	-8	0	14	19	9	13	14
CCc1ccc([C@@H]2CC=C(C(=O)O)[C@H](c3ccc(C)cc3)N2S(=O)(=O)c2ccc(C)cc2)cc1	3	-6	.	-2	26	39	.	.	.	.
O=C1c2ccccc2C(=O)N1c1ccc(Cl)cc1	.	-12	-10	-8	14	.	.	.	.	.
O=C(CC1C(=O)NCCN1CC1CCCCC1)NCCc1ccc(F)cc1 (stereo not drawn)	45*	-18	13	-27	10	-17	50*	0	5	2
O=C(NCC1COc2ccccc2O1)C1CCCN(S(=O)(=O)c2cccc3nsnc23)C1 (stereo not drawn)	10	-21	-14	-12	75	28	.	.	.	.
CCN(CC)CCCN1C(=O)CSC1c1ccc([N+](=O)[O-])cc1 (stereo not drawn)	52*	-7	4	-13	58	7	1	2	9	4
OC[C@@H]1CN(Cc2ccc(Cl)cc2)C[C@H](n2cnc3c(NCc4ccc(F)cc4)ncnc32)O1	5	.	.	.	.	0	.	.	.	.
CCOc1cc(CNCCc2ccc(S(N)(=O)=O)cc2)ccc1OCc1ccc(Cl)cc1	69*	61*	51*	77*	13	47	85*	46*	91*	72*
CC(C)n1cnc2c(NCc3ccccc3)cc(Cc3ccc(F)cc3)cc21	47*	-31	.	-40	6	16	19	11	25	19
Cn1c(=O)c2c(-c3ccccc3)n(-c3ccccc3O)cc2n(C)c1=O	9	-4	-10	-18	9	6	.	.	.	.
O=C(Nc1ccc2c(c1)C(=O)N(c1ccccc1)C2=O)c1cccs1	57*	2	-8	-20	6	40	46*	25*	35	17
CN1CCN(c2nc3cc(C(F)(F)F)ccc3n3cccc23)CC1	62*	-20	.	-19	14	-6	83*	20*	30	3
CCOC(=O)N1CCN(CC(O)COc2ccc(OC)cc2C(C)(C)C)CC1 (stereo not drawn)	6	-15	-9	-39	22	3	.	.	.	.
CC1(C(=O)Nc2cccc(Oc3ccccc3)c2)Cc2c(-c3ccc4c(c3)OCO4)ccnc2O1 (stereo not drawn)	1	.	.	.	.	-21	.	.	.	.
O=C(Nc1ccc(Cl)cn1)c1ccccc1[N+](=O)[O-]	1	-11	-18	-8	28	6	.	.	.	.
O=C(Nc1ccc(Cl)cc1C(F)(F)F)c1ccc(Cl)cc1	75*	10	1	-11	24	31	20	-1	19	9
O=C(/C=C(\Nc1ccc(Cl)c(Cl)c1)c1ccccc1)c1ccccc1	-1	.	.	.	.	12	.	.	.	.
O=c1cnnc(Nc2cccc(F)c2)[nH]1	64*	-2	6	-15	20	37	74*	0	48	12
O=C(Nc1cc(F)c(Br)cc1F)c1ccc(Cl)cc1	91*	-2	-16	-19	12	70*	1	8	0	11
COc1ccc2cc(C(=O)N/N=C/c3sc4ccccc4c3O)ccc2c1	108*	5	-5	2	22	28	49*	57*	44	53*

High-throughput results from PubChem BioAssay.
